Measured values reported in ChEMBL document CHEMBL4145466, “Design, synthesis, and biological evaluation of novel combretastatin A-4 thio derivatives as microtubule targeting agents” (Eur J Med Chem, 2018).
Calls of active or inactive are those of the source. The rule behind the calls is not given here.

What was measured:
[1] = tested on: MDA-MB-231; test: Induction of apoptosis in human MDA-MB-231 cells assessed as increase in histone-associated DNA fragments in oligonucleosomes at 0.1 uM after 24 hrs by ELISA; type: functional, cell-based
Method in brief: (§1)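 Cells (2 × 10^4) were incubated for 24 h at 0.1, 0.5 or 1 µM, lysed and centrifuged. Supernatants went onto a streptavidin plate with anti-histone-biotin and anti-DNA-peroxidase for 2 h, followed by ABTS for 30 min and a reading at 405 nm. Nucleosome content was expressed as an enrichment factor, as mean ± SD of three experiments.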

[2] = molecular target: T1, Tubulin (Homo sapiens) (UniProt P68371+Q9H4B7+P0DPH7+P68366+Q13509+Q71U36+P04350+Q3ZCM7+P07437+P68363+Q9BQE3+Q6PEY2+Q13885+Q9BVA1+Q9BUF5); test: Inhibition of tubulin polymerization in human HeLa cells assessed as perturbation in cytoskeleton structure at 1 uM after 24 hrs by Hoechst 33258/FITC staining-based flow cytometric analysis; type: cell-based
[3] = molecular target: T1, Tubulin (Homo sapiens); test: Inhibition of tubulin polymerization in human A431 cells assessed as perturbation in cytoskeleton structure at 1 uM after 24 hrs by Hoechst 33258/FITC staining-based flow cytometric analysis; type: cell-based
[4] = molecular target: T1, Tubulin (Homo sapiens); test: Inhibition of tubulin polymerization in human SKOV3 cells assessed as micronuclei formation at 1 uM after 24 hrs by Hoechst 33258/FITC staining-based flow cytometric analysis; type: cell-based
Method in brief: (§2)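 Cells seeded at 12.5 × 10^4 per well and exposed to 1 µM compound for 24 h. Nuclei were stained with Hoechst 33258 (10 µg/mL, 30 min, 37 °C), then fixed in 4% formaldehyde/PBS (15 min, RT). Cells were permeabilized with 1% Triton X-100, blocked with 2% BSA/PBS for 1 h, and incubated with anti-α-tubulin-FITC (1:50) overnight at 4 °C. Imaged by fluorescence microscopy.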

[5] = tested on: HeLa; test: Induction of apoptosis in human HeLa cells assessed as increase in histone-associated DNA fragments in mononucleosomes at 0.1 uM after 24 hrs by ELISA; type: functional, cell-based; method in brief: as §1
[6] = molecular target: T1, Tubulin (Homo sapiens); test: Inhibition of tubulin polymerization in human MCF7 cells assessed as perturbation in cytoskeleton structure at 1 uM after 24 hrs by Hoechst 33258/FITC staining-based flow cytometric analysis; type: cell-based; method in brief: as §2
[7] = tested on: SK-OV-3; test: Induction of apoptosis in human SKOV3 cells after 24 hrs by FITC Annexin V/propidium iodide staining-based FACScan flow cytometric analysis; type: functional, cell-based
Method in brief: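 After 24 h of compound exposure, 1 × 10^6 cells were labelled with annexin V-FITC and PI for 15 min at 25 °C in the dark. They were read on a FACScan with 488 nm excitation, detecting FITC at 525 nm and PI at 620 nm. Results are mean ± SD of three independent experiments, with Dunnett's test against control.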

[8] = tested on: Tubulin; test: Inhibition of tubulin polymerization in human HaCaT cells assessed as micronuclei formation at 1 uM after 24 hrs by Hoechst 33258/FITC staining-based […]; type: cell-based; method in brief: as §2
[9] = tested on: MCF7; test: Cytotoxicity against human MCF7 cells after 48 hrs by MTT assay; type: functional, cell-based; details: MCF7, 48 h
Method in brief: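 Cells in DMEM with 10% FBS were plated at 2 × 10^4 per well and left overnight, then treated for 48 h at 0.6–20 µM (six concentrations) from 10 mM DMSO stocks. MTT was added for 2 h, and formazan was dissolved in DMSO and read at 570 nm. Viability was expressed as % of control, with IC50 taken from dose-response curves. Results are mean ± SD of three independent experiments.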

[10] = tested on: A-431; test: Induction of apoptosis in human A431 cells assessed as increase in histone-associated DNA fragments in oligonucleosomes at 0.1 uM after 24 hrs by ELISA; type: functional, cell-based; method in brief: as §1
[11] = molecular target: T1, Tubulin (Homo sapiens); test: Inhibition of tubulin polymerization in human A431 cells assessed as perturbation in cytoskeleton structure at 1 uM after 24 hrs by ELISA; type: cell-based
[12] = molecular target: T1, Tubulin (Homo sapiens); test: Inhibition of tubulin polymerization in human HeLa cells assessed as micronuclei formation at 1 uM after 24 hrs by Hoechst 33258/FITC staining-based […] analysis; type: cell-based; method in brief: as §2
[13] = molecular target: T1, Tubulin (Homo sapiens); test: Inhibition of tubulin polymerization in human MDA-MB-231 cells assessed as perturbation in cytoskeleton structure at 1 uM after 24 hrs by Hoechst 33258/FITC staining-based flow cytometric analysis; type: cell-based
[14] = molecular target: T1, Tubulin (Homo sapiens); test: Inhibition of tubulin polymerization in human MDA-MB-231 cells assessed as perturbation in cytoskeleton structure at 1 uM after 24 hrs by ELISA; type: cell-based
[15] = Inhibition of porcine tubulin polymerization after 1 hr by spectrophotometric analysis; parameters: species or system Sus scrofa
Method in brief: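 Polymerization was started by shifting from 4 °C to 37 °C, and absorbance was followed at 37 °C for 60 min. The vehicle served as control.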

[16] = molecular target: T1, Tubulin (Homo sapiens); test: Inhibition of tubulin polymerization in human MCF7 cells assessed as chromatin condensation at 1 uM after 24 hrs by Hoechst 33258 staining-based fluorescence microscopic analysis; type: cell-based; method in brief: as §2
[17] = tested on: HeLa; test: Induction of apoptosis in human HeLa cells assessed as increase in histone-associated DNA fragments in mononucleosomes after 24 hrs by ELISA; type: functional, cell-based; method in brief: as §1
[18] = tested on: MCF7; test: Induction of apoptosis in human MCF7 cells assessed as increase in histone-associated DNA fragments in mononucleosomes after 24 hrs by ELISA; type: functional, cell-based; method in brief: as §1
[19] = tested on: SK-OV-3; test: Induction of apoptosis in human SKOV3 cells assessed as increase in histone-associated DNA fragments in oligonucleosomes after 24 hrs by ELISA; type: functional, cell-based; method in brief: as §1
[20] = tested on: SK-OV-3; test: Cell cycle arrest in human SKOV3 cells assessed as accumulation of cells at G2/M phase after 24 hrs by propidium iodide staining-based FACS analysis; type: functional
Method in brief: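 Cells were seeded at 5 × 10^5 per well in DMEM with 10% FBS and left overnight, then exposed to 0.1, 0.5 or 1 µM for 24 h. DMSO served as the negative control and 50 nM camptothecin as the positive control. Cells were trypsinized, fixed in 70% ethanol for 30 min at 4 °C, stained with 50 µg/mL PI plus 100 µg/mL RNase A for 30 min in the dark, and analysed by flow cytometry. Results are mean ± SD of three experiments, compared by ANOVA with Dunnett's test.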

[21] = molecular target: T1, Tubulin (Homo sapiens); test: Inhibition of tubulin polymerization in human A431 cells assessed as chromatin condensation at 1 uM after 24 hrs by Hoechst 33258 staining-based fluorescence microscopic analysis; type: cell-based
Method in brief: (§3)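 Cells were seeded at 12.5 × 10^4 per well and treated at 1 µM for 24 h. They were stained with Hoechst 33258 (10 µg/mL, 30 min, 37 °C), fixed in 4% formaldehyde, permeabilized with 1% Triton X-100 and blocked in 2% BSA. Anti-α-tubulin-FITC (1:50) was applied overnight at 4 °C, and cells were imaged by fluorescence microscopy.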

[22] = tested on: Tubulin; test: Inhibition of tubulin polymerization in human HaCaT cells assessed as chromatin condensation at 1 uM after 24 hrs by Hoechst 33258 staining-based fluorescence microscopic analysis; type: cell-based; method in brief: as §3

Row | Compound | inhibition [2] | inhibition [3] | inhibition [4] | inhibition [6] | Activity [7] | inhibition (INH) [8] | IC50 [9] [µM] | inhibition [11] | inhibition [12] | inhibition [13] | inhibition [14] | IC50 [15] [µM] | also measured
1 | COc1ccc(-c2ocnc2-c2cc(OC)c(SC)c(OC)c2)cc1O | Active | Active | Active | Active | Dose-dependent effect | Active | 0.45 | Active | Active | Active | Active | 1.05 | Activity [1]: Active; Activity [5]: Active; Activity [10]: Active
2 | COc1ccc(-c2ocnc2-c2cc(Br)c(OC)c(OC)c2)cc1SC | Active | Active | Active | Active | Dose-dependent effect | Active | 2.78 | Active | Active | Active | Active | 0.85 | inhibition [16]: Active; Activity [17]: Dose-dependent effect; Activity [18]: Dose-dependent effect; Activity [19]: Dose-dependent effect; Activity [20]: Dose-dependent effect; inhibition [21]: Active; inhibition (INH) [22]: Active
